The target of assay [1] is T1, Neuraminidase (Influenza A virus, UniProt B4URF0). Description: Inhibition of Influenza A virus A/California/07/2009 (H1N1) neuraminidase using MUNANA as substrate preincubated for 30 mins measured after 2 hrs.
In assay [2] the target is T1, Neuraminidase. Kind of assay: Inhibition of Influenza A virus A/Hong Kong/8/1968 (H3N2) neuraminidase using MUNANA as substrate preincubated for 30 mins measured after 2 hrs.
Assay [3] deals with Influenza A virus. Description: Antiviral activity against Influenza A virus A/California/07/2009 (H1N1) infected in MDCK cells assessed as reduction in virus plaque formation after 5 days. Format: functional, organism-based. The note with it: 120 h. The method in brief: (§1)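 MDCK cells were seeded at 1×10^6 per well and inoculated with virus at confluence. Serial ten-fold dilutions of inhibitor were added in an overlay of serum-free DMEM with 0.6% agarose and 1 µg/mL TPCK-treated trypsin. The overlay was removed after 5 days, and cells were fixed with 70% ethanol and stained with 0.2% crystal violet.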

Assay [4] relates to Influenza A virus. Description: Antiviral activity against Influenza A virus A/Hong Kong/8/1968 (H3N2) infected in MDCK cells assessed as reduction in virus plaque formation after 5 days. Format: functional, organism-based. The note with it: 120 h. Put shortly:
as §1

Assay [5] addresses T1, Neuraminidase. Description: Inhibition of Influenza A virus H3N2 neuraminidase using MUNANA as substrate preincubated for 30 mins measured after 2 hrs.
The target in assay [6] is T1, Neuraminidase. Description: Inhibition of Influenza A virus H5N1 neuraminidase using MUNANA as substrate preincubated for 30 mins measured after 2 hrs.

Structures are written as SMILES.

Broadly, the IC50 is the point on the concentration scale where inhibition reaches its midpoint.

T1 sequence (B4URF0 whole entry): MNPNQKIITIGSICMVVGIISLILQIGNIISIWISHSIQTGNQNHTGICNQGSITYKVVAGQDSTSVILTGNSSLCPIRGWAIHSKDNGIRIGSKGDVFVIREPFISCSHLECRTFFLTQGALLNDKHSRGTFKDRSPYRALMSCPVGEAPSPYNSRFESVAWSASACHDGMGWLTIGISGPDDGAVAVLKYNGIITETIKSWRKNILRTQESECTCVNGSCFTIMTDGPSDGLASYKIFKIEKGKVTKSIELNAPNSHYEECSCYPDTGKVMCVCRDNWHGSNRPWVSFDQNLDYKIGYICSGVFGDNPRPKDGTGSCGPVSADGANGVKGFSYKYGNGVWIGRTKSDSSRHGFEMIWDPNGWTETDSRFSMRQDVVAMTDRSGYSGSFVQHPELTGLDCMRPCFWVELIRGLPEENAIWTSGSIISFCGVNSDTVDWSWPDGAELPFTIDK

In the case of `CC(=O)N[C@H]1[C@H]([C@H](O)[C@H](O)CO)OC(SCCCCCCCCCCCCSC2(C(=O)O)C[C@H](NC(=N)N)[C@@H](NC(C)=O)[C@H]([C@H](O)[C@H](O)CO)O2)(C(=O)O)C[C@@H]1NC(=N)N` (stereo not given in full), the IC50 was determined as 0.8 µM at Neuraminidase [1]; 0.5 µM at Neuraminidase [2]; 1 µM with Influenza A virus [3]; 0.1 µM in the assay with Influenza A virus [4]; 12 µM on Neuraminidase [5]; 0.73 µM on Neuraminidase [6].
On to `CC(=O)N[C@H]1[C@H]([C@H](O)[C@H](O)CO)OC(SCCCCCCSC2(C(=O)O)C[C@H](N)[C@@H](NC(C)=O)[C@H]([C@H](O)[C@H](O)CO)O2)(C(=O)O)C[C@@H]1N` (stereo not given in full), for which the IC50 came out at 9.9 µM against Neuraminidase [1]; 11.6 µM against Neuraminidase [2]; 100 µM in the assay with Influenza A virus [3]; 1 µM with Influenza A virus [4]; 32 µM against Neuraminidase [5]; 20 µM at Neuraminidase [6].
`CC(=O)N[C@H]1[C@H]([C@H](O)[C@H](O)CO)OC(C(=O)O)=C[C@@H]1NC(=N)N` [ZANAMIVIR]: the half-maximal inhibitory concentration (IC50) was found to be 0.01 µM with Influenza A virus [3] and 0.001 µM in the assay with Influenza A virus [4].
For `CC(=O)N[C@H]1[C@H]([C@H](O)[C@H](O)CO)OC(SCCCCCCCCCCCCSC2(C(=O)O)C[C@H](N)[C@@H](NC(C)=O)[C@H]([C@H](O)[C@H](O)CO)O2)(C(=O)O)C[C@@H]1N` (stereo not given in full), the IC50 against Neuraminidase [1] was 11 µM; on Neuraminidase [2], 15 µM; with Influenza A virus [3] it was 100 µM; with Influenza A virus [4], 1 µM; against Neuraminidase [5] it was 40 µM; against Neuraminidase [6], 31 µM.
Consider `CCOC(=O)C1=C[C@@H](OC(CC)CC)[C@H](NC(C)=O)[C@@H](N)C1` [OSELTAMIVIR], for which the IC50 in the assay on Influenza A virus [3] and in the assay on Influenza A virus [4] was 0.001 µM in each case.
Take `CC(=O)N[C@H]1[C@H]([C@H](O)[C@H](O)CO)OC(SCCOCCOCCOCCOCCSC2(C(=O)O)C[C@H](N)[C@@H](NC(C)=O)[C@H]([C@H](O)[C@H](O)CO)O2)(C(=O)O)C[C@@H]1N` (stereo not given in full): the IC50 at Neuraminidase [1] was determined as 36 µM; against Neuraminidase [2] it was 21 µM; in the assay with Influenza A virus [3], 100 µM; with Influenza A virus [4] it was 1 µM; at Neuraminidase [5], 178 µM; on Neuraminidase [6], 64 µM.
On to `CC(=O)N[C@H]1[C@H]([C@H](O)[C@H](O)CO)OC(SCCOCCOCCOCCSC2(C(=O)O)C[C@H](NC(=N)N)[C@@H](NC(C)=O)[C@H]([C@H](O)[C@H](O)CO)O2)(C(=O)O)C[C@@H]1NC(=N)N` (stereo not given in full), for which the IC50 at Neuraminidase [1] came out at 2.4 µM; on Neuraminidase [2] it was 1.78 µM; in the assay on Influenza A virus [3] it was 1 µM; in the assay on Influenza A virus [4], 0.1 µM; against Neuraminidase [5], 10 µM; on Neuraminidase [6] it was 2.5 µM.
For `CC(=O)N[C@H]1[C@H]([C@H](O)[C@H](O)CO)OC(SCCCCCCS)(C(=O)O)C[C@@H]1N` (stereo not given in full), the IC50 is 56 µM against Neuraminidase [1]; 64 µM against Neuraminidase [2]; over 100 µM in the assay with Influenza A virus [3]; 10 µM with Influenza A virus [4]; 178 µM at Neuraminidase [5]; 127 µM against Neuraminidase [6].
Regarding `CC(=O)N[C@H]1[C@H]([C@H](O)[C@H](O)CO)OC(SCCCCCCSC2(C(=O)O)C[C@H](NC(=N)N)[C@@H](NC(C)=O)[C@H]([C@H](O)[C@H](O)CO)O2)(C(=O)O)C[C@@H]1NC(=N)N` (stereo not given in full), the IC50 against Neuraminidase [1] came to 0.26 µM; against Neuraminidase [2], 0.25 µM; in the assay on Influenza A virus [3], 1 µM; in the assay on Influenza A virus [4] it was 0.01 µM; against Neuraminidase [5] it was 4.2 µM; at Neuraminidase [6] it was 0.2 µM.
With `CC(=O)N[C@H]1[C@H]([C@H](O)[C@H](O)CO)OC(SCCCCCCS)(C(=O)O)C[C@@H]1NC(=N)N` (stereo not given in full), the IC50 at Neuraminidase [1] was found to be 0.8 µM; on Neuraminidase [2], 0.55 µM; with Influenza A virus [3], 10 µM; in the assay with Influenza A virus [4] it was 1 µM; against Neuraminidase [5], 1 µM; against Neuraminidase [6], 0.1 µM.
As for `CC(=O)N[C@H]1[C@H]([C@H](O)[C@H](O)CO)OC(SCCOCCOCCOCCOCCOCCSC2(C(=O)O)C[C@H](N)[C@@H](NC(C)=O)[C@H]([C@H](O)[C@H](O)CO)O2)(C(=O)O)C[C@@H]1N` (stereo not given in full), the IC50 on Neuraminidase [1] turned out to be 45 µM; against Neuraminidase [2] it was 33 µM; in the assay with Influenza A virus [3], 100 µM; with Influenza A virus [4], 1 µM; against Neuraminidase [5] it was 216 µM; at Neuraminidase [6], 85 µM.
For `CC(=O)N[C@H]1[C@H]([C@H](O)[C@H](O)CO)OC(SCCOCCOCCOCCOCCSC2(C(=O)O)C[C@H](NC(=N)N)[C@@H](NC(C)=O)[C@H]([C@H](O)[C@H](O)CO)O2)(C(=O)O)C[C@@H]1NC(=N)N` (stereo not given in full), the IC50 against Neuraminidase [1] amounted to 1.2 µM; against Neuraminidase [2] it was 1 µM; in the assay on Influenza A virus [3] it was 1 µM; in the assay on Influenza A virus [4], 0.01 µM; at Neuraminidase [5], 10 µM; on Neuraminidase [6], 1.1 µM.
Regarding `CC(=O)N[C@H]1[C@H]([C@H](O)[C@H](O)CO)OC(SCCOCCOCCOCCSC2(C(=O)O)C[C@H](N)[C@@H](NC(C)=O)[C@H]([C@H](O)[C@H](O)CO)O2)(C(=O)O)C[C@@H]1N` (stereo not given in full), the IC50 came to 9.8 µM against Neuraminidase [1]; 11 µM against Neuraminidase [2]; 100 µM with Influenza A virus [3]; 1 µM in the assay on Influenza A virus [4]; 39 µM against Neuraminidase [5]; 28 µM against Neuraminidase [6].

The values are drawn from ChEMBL document CHEMBL3102796.
